ChEMBL document CHEMBL4814017, “Discovery and optimization of novel 3-benzyl-N-phenyl-1H-pyrazole-5-carboxamides as bifunctional antidiabetic agents stimulating both insulin secretion and glucose uptake” (Eur J Med Chem, 2021)
Calls of active or inactive are those of the source. The rule behind the calls is not given here.

Legend:
[1] = Cytotoxicity against rat INS1 cells assessed as cell viability at 10 uM incubated for 24 hrs by MTT assay relative to untreated control; format: cell-based; settings: read-out: Activity
[2] = Induction of insulin secretion in rat INS-1 cells assessed as glucose stimulation index at 10 uM followed by stimulated with 16.7 mM glucose measured after 1 hrs by ELISA relative to basal insulin level; format: functional, INS1
Procedure, shortened: (§1)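 Rat insulinoma INS-1 cells grown in RPMI 1640 with 11 mM glucose, 10% FBS, HEPES, pyruvate and 2-mercaptoethanol. After 24 h seeding, cells washed in KRB pH 7.4 with 3.3 mM glucose, starved 2 h, given compound for 30 min, then 3.3 mM (basal) or 16.7 mM glucose for 1 h. Insulin measured by rat insulin ELISA at 450 nm. GSI = stimulated/basal insulin. Triplicate, mean ± SD. Gliclazide control.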

[3] = Induction of insulin secretion in rat INS-1 cells assessed as glucose stimulation index at 5 uM followed by stimulated with 16.7 mM glucose measured after 1 hrs by ELISA relative to basal insulin level; format: functional, INS1; procedure, shortened: as §1
[4] = Cytotoxicity against human LX2 cells assessed as reduction in cell viability incubated for 24 hrs by MTT assay; format: cell-based; settings: lx-2, 24 h
[5] = tested on: INS1; experiment: Induction of PDX-1 expression in rat INS-1 cells at 2.5 to 10 uM after 24 hrs by Western blot analysis; format: functional, cell-based; settings: dose 2.5-10 µM
Procedure, shortened: (§2)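 INS-1 cells seeded in 6-well plates, grown 24 h, then treated 24 h with 0, 2.5, 5 or 10 µM; vehicle control 0.5% DMSO. Lysed in RIPA with 1 mM PMSF at 4 °C, protein by BCA. Blots probed for p-IRS-2 (Ser731), IRS-2, p-PI3K, PI3K, p-Akt (Ser473), Akt, PPAR-γ, PDX-1 and GAPDH, HRP anti-rabbit secondary, ECL detection, densitometry. Triplicate, n = 3, SD.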

[6] = tested on: INS1; experiment: Activation of PI3K/Akt signalling pathway in rat INS1 cells assessed as increase in p-Akt expression at 2.5 to 10 uM after 24 hrs by Western blot analysis; format: cell-based; settings: filed as activator, dose 2.5-10 µM; procedure, shortened: as §2
[7] = tested on: INS1; experiment: Activation of PI3K/Akt signalling pathway in rat INS1 cells assessed as increase in p-IRS2 expression at 2.5 to 10 uM after 24 hrs by Western blot analysis; format: cell-based; settings: filed as activator, dose 2.5-10 µM; procedure, shortened: as §2
[8] = tested on: C2C12; experiment: Upregulation of IRS-1 level in mouse C2C12 cells upto 50 uM after 16 hrs by Western blot analysis; format: functional, cell-based; settings: dose microM <=50, time 16.0 hrs
Procedure, shortened: (§3)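 C2C12 myoblasts grown in DMEM to 90% confluence and differentiated 4 days in DMEM with 2% horse serum. Myotubes then held 16 h in DMEM with 2% BSA and 10% FBS with 0, 5, 10, 20 or 50 µM compound. Western blot for MG53, IRS-1, p-PI3K, PI3K, p-Akt, Akt and GAPDH.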

[9] = tested on: C2C12; experiment: Downregulation of MG53 level in mouse C2C12 cells after 16 hrs by Western blot analysis; format: functional, cell-based; settings: dose microM <=50, time 16.0 hrs; procedure, shortened: as §3
[10] = tested on: C2C12; experiment: Activation of PI3K/Akt signalling pathway in mouse C2C12 cells assessed as increase in p-PI3K expression upto 50 uM incubated for 16 hrs by Western blot analysis; format: cell-based; settings: filed as activator, dose microM <=50, time 16.0 hrs; procedure, shortened: as §3
[11] = tested on: INS1; experiment: Induction of PPARgamma expression in rat INS1 cells at 2.5 to 10 uM after 24 hrs by Western blot analysis; format: functional, cell-based; settings: dose 2.5-10 µM; procedure, shortened: as §2
[12] = tested on: 3T3-L1; experiment: Cytotoxicity against mouse 3T3-L1 cells assessed as reduction in cell viability incubated for 24 hrs by MTT assay; format: cell-based; settings: 3t3-l1, 24 h
[13] = tested on: C2C12; experiment: Activation of PI3K/Akt signalling pathway in mouse C2C12 cells assessed as increase in p-Akt expression upto 50 uM incubated for 16 hrs by Western blot analysis; format: cell-based; settings: filed as activator, dose microM <=50, time 16.0 hrs; procedure, shortened: as §3
[14] = tested on: C2C12; experiment: Induction of glucose uptake in mouse C2C12 cells incubated for 16 hrs in absence of insulin by 2-NBDG uptake assay; format: functional, cell-based; settings: dose microM <=50, time 16.0 hrs
Procedure, shortened: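 Differentiated C2C12 myotubes (4 days, DMEM with 2% horse serum) held 16 h in DMEM with 2% BSA and 10% FBS, with or without compound and without insulin, after which basal glucose uptake was measured.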

[15] = tested on: INS1; experiment: Activation of PI3K/Akt signalling pathway in rat INS1 cells assessed as increase in p-PI3K expression at 2.5 to 10 uM after 24 hrs by Western blot analysis; format: cell-based; settings: filed as activator, dose 2.5-10 µM; procedure, shortened: as §2

Structure (SMILES) | viability at 24 h, 10 µM [1] [%] | Activity_index [2] | Activity_index [3] | also measured
CC(C)(C)c1ccc(NC(=O)c2cc(Cc3ccc(Cl)cc3)n[nH]2)cc1 | 97.5 | 4.89 | – | –
COc1ccc(NC(=O)c2cc(Cc3ccc(F)cc3)n[nH]2)c(OC)c1 | 99.9 | – | 1.93 | –
O=C(Nc1ccccc1)c1cc(Cc2ccc(Cl)cc2)n[nH]1 | 109 | 5.24 | – | –
COc1ccc(N(C)C(=O)c2cc(Cc3ccc(Cl)cc3)n[nH]2)c(OC)c1 | 93.3 | – | 1.33 | –
COc1ccc(Cc2cc(C(=O)Nc3ccc(OC)cc3)[nH]n2)cc1 | 105 | 1.66 | – | –
O=C(Nc1ccc2c(c1)OCO2)c1cc(Cc2ccc(F)cc2)n[nH]1 | 97.6 | – | 1.25 | –
COc1ccc(OC)c(NC(=O)c2cc(Cc3ccc(F)cc3)n[nH]2)c1 | 104 | – | 1.52 | –
COc1ccc(Cc2cc(C(=O)Nc3ccccc3)[nH]n2)cc1 | 105 | 4.4 | – | –
COc1ccc(Cc2cc(C(=O)Nc3cc(OC)ccc3OC)[nH]n2)cc1 | 100 | – | 2.35 | –
COc1ccc(Cc2cc(C(=O)Nc3ccc(C(C)(C)C)cc3)[nH]n2)cc1 | 99.4 | 1.64 | – | –
COc1ccc(Cc2cc(C(=O)Nc3ccccc3OC)[nH]n2)cc1 | 101 | – | 1.66 | –
COc1ccc(Cc2cc(C(=O)Nc3ccc(C(F)(F)F)cc3)[nH]n2)cc1 | 98.4 | 2.07 | – | –
O=C(Nc1ccc2c(c1)OCO2)c1cc(Cc2ccc(Cl)cc2)n[nH]1 | 101 | – | 1.29 | –
COc1ccc(Cc2cc(C(=O)Nc3ccc4c(c3)OCO4)[nH]n2)cc1 | 102 | – | 1.13 | –
O=C(Nc1ccc(C(F)(F)F)cc1)c1cc(Cc2ccc(Cl)cc2)n[nH]1 | 102 | 1.69 | – | –
O=C(Nc1ccccc1)c1cc(Cc2ccc(F)cc2)n[nH]1 | 100 | 2 | – | –
CC(C)(C)c1ccc(NC(=O)c2cc(Cc3ccc(F)cc3)n[nH]2)cc1 | 98.6 | 1.96 | – | –
COc1ccc(OC)c(NC(=O)c2cc(Cc3ccc(Cl)cc3)n[nH]2)c1 | 97.9 | – | 3.25 | –
COc1ccc(NC(=O)c2cc(Cc3cccc(Cl)c3)n[nH]2)c(OC)c1 | 97.7 | – | 1.29 | –
COc1ccccc1NC(=O)c1cc(Cc2ccc(F)cc2)n[nH]1 | 104 | – | 3.67 | –
COc1ccc(Cc2cc(C(=O)Nc3ccc(OC)cc3OC)[nH]n2)cc1 | 101 | – | 1.58 | –

Structure (SMILES) | viability at 24 h, 10 µM [1] [%] | Activity_index [2] | Activity_index [3] | also measured
COc1cccc(NC(=O)c2cc(Cc3ccc(Cl)cc3)n[nH]2)c1 | 96.5 | – | 1.54 | –
COc1cccc(NC(=O)c2cc(Cc3ccc(Cl)cc3)n[nH]2)c1OC | 98.8 | – | 1.85 | –
COC(=O)c1ccc(NC(=O)c2cc(Cc3ccc(Cl)cc3)n[nH]2)cc1 | 101 | 1.48 | – | –
COc1ccccc1NC(=O)c1cc(Cc2ccc(Cl)cc2)n[nH]1 | 98.1 | – | 1.56 | –
O=C(Nc1ccc(F)cc1)c1cc(Cc2ccc(F)cc2)n[nH]1 | 100 | 1.86 | – | –
COc1ccc(Cc2cc(C(=O)Nc3cccc(OC)c3OC)[nH]n2)cc1 | 98.9 | – | 1.13 | –
COc1ccc(NC(=O)c2cc(Cc3ccc(Cl)cc3)n[nH]2)cc1 | 101 | 7.59 | 2.6 | –
COc1ccc(NC(=O)c2cc(Cc3ccc(F)cc3)n[nH]2)cc1 | 95.6 | 2.03 | – | –
COc1ccc(NC(=O)c2cc(Cc3ccc(Cl)cc3)n[nH]2)c(OC)c1 | 96.3 | – | 14.9 | Activity [4]: Non-Toxic; Activity [5]: Active; Activity [6]: Dose-Dependent Effect; Activity [7]: Dose-Dependent Effect; Activity [8]: Active; inhibition [9]: Dose-Dependent Effect; Activity [10]: Active; Activity [11]: Active; Activity [12]: Non-Toxic; Activity [13]: Active; Activity [14]: Dose-Dependent Effect; Activity [15]: Dose-Dependent Effect
COc1ccc(NC(=O)c2cc(Cc3ccccc3Cl)n[nH]2)c(OC)c1 | 102 | – | 2.43 | –
COc1cccc(NC(=O)c2cc(Cc3ccc(F)cc3)n[nH]2)c1 | 101 | – | 7.49 | –
COc1ccc(Cc2cc(C(=O)Nc3cccc(OC)c3)[nH]n2)cc1 | 102 | – | 1.55 | –
O=C(Nc1ccc(F)cc1)c1cc(Cc2ccc(Cl)cc2)n[nH]1 | 94.9 | 6.73 | – | –
COC(=O)c1ccc(NC(=O)c2cc(Cc3ccc(OC)cc3)n[nH]2)cc1 | 99.2 | 1.85 | – | –
O=C(Nc1ccc(C(F)(F)F)cc1)c1cc(Cc2ccc(F)cc2)n[nH]1 | 92.8 | 2.02 | – | –
COC(=O)c1ccc(NC(=O)c2cc(Cc3ccc(F)cc3)n[nH]2)cc1 | 102 | 1.42 | – | –
COc1ccc(Cc2cc(C(=O)Nc3ccc(F)cc3)[nH]n2)cc1 | 105 | 2.49 | – | –
COc1ccc(NC(=O)c2cc(C(=O)c3ccc(Cl)cc3)n[nH]2)c(OC)c1 | 100 | – | 1.49 | –
COc1cccc(NC(=O)c2cc(Cc3ccc(F)cc3)n[nH]2)c1OC | 102 | – | 1.16 | –
Cc1ccc(S(=O)(=O)NC(=O)NN2CC3CCCC3C2)cc1 (stereo not drawn) [GLICLAZIDE] | 98.7 | 5.86 | 4.22 | –
COc1ccc(NC(=O)c2cc(Cc3ccc(Cl)cc3)nn2C)c(OC)c1 | 96.2 | – | 1.37 | –
